Platelet DG rel: modulates dense granule release in human platelets; human platelet-rich plasma, SFLLRN dense granule ATP release, luminescence; inhibition, %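 (compounds screened at 7.5 µM in platelet-rich plasma)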; hit rate 0.22% among 300,000;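 active = mean replicate score, as percent of positive control, at or above 50; inconclusive = mean below 50 but at least one replicate at or above 50; inactive = mean and every replicate below 50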
Runt-SMMHC FRET: blocks binding of human RUNX1 Runt domain to CBFb-SMMHC. Q01196+Q13951. Cerulean-Runt/Venus-CBFb-SMMHC FRET ratio 530/480, 1 h. inhibition, % at 20 µM. hit rate 0.74% among 220,000. AID 1434;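 active = mean inhibition across duplicate retests at 20 µM reaching about 50%, limit read from the data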;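 also: 0% = DMSO wells and 100% = wells with excess untagged CBFb-SMMHC; inhibitors lower the FRET ratio by blocking Runt binding to CBFb-SMMHC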
RanGTP-Imp inh: inhibitors of RanGTP-importin-beta interaction, primary screen, biochemical, FRET, CFP-Ran, YFP-importin-beta, homogeneous; cell-free CFP-Ran/YFP-importin-beta FRET ratio; inhibition, % (no concentration beside the values); hit rate 1.1% among 300,000;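 active = more than half of the replicate wells show a fall in the fluorescence ratio signal beyond about 16%, limit read from the data, passing the limit was not always enough; inconclusive = exactly half of the replicate wells pass the set limit; inactive = fewer than half of replicates pass the limit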;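 also: 0% = DMSO wells and 100% = Ran loaded with GDP instead of GTP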
Rce1 inhib: inhibitors of yeast Ras-converting enzyme | Q03530 | yeast membranes, quenched prenylated peptide cleavage fluorescence | calls only | hit rate 0.27% among 290,000;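 active = fall in fluorescence gain of 50% or more versus controls, with final raw signal at or below 3038400; inconclusive = same 50% fall but final raw signal above 3038400; inactive = fall in fluorescence gain under 50%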;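 also: plate controls were neutral control wells for no effect and wells lacking membranes for full effect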
Target sequence (Q03530 whole entry, looked up): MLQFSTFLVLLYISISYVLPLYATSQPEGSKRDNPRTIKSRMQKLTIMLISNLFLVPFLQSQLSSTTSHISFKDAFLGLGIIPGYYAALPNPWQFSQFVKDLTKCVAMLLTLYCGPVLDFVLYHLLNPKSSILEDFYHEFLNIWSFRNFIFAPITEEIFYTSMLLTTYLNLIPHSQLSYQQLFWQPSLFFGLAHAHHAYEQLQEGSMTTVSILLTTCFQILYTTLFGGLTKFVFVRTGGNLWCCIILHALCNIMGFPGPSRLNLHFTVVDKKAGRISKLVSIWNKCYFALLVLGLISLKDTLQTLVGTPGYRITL
Runt-CBFb FRET: Runt domain-CBFb interaction inhibition. hit rate 0.46% among 220,000. Q01196+Q13951. inhibition, % at 20 µM. Cerulean-Runt/Venus-CBFb FRET ratio 530/480, 1 h;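 active = inhibition over about 50% at 20 µM in the single-dose screen, limit read from the data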;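 also: 0% = DMSO wells and 100% = excess unlabeled CBFb competitor control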
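Doses: 20 µM compound in 1% DMSO | Material: Cerulean-labeled Runt domain protein | Amount: Each fluorescent fusion protein 100 nM | Schedule: Two 1 h room-temperature incubations shielded from light | Measured by: FRET fluorescence | Evaluation: Loss of energy transfer signal | Controls: Unlabeled CBFb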
* = called active by the depositor; i = inactive; ? = inconclusive; / = no result shown; + = active, no number. Sampled rows, rich in hits. Any-hit rate of the full collection: about 1.8%.

SMILES	Platelet DG rel	Runt-SMMHC FRET	RanGTP-Imp inh	Rce1 inhib	Runt-CBFb FRET
Cc1cc(NC(=O)c2oc3ccccc3c2C)ccc1-n1cnnn1	-7	-8	0	+	-3
c1ccc(-n2nnnc2SCc2cn3ccccc3n2)cc1	5	-7	1	i	2
Cc1ccc(C(=O)O)cc1-n1c(C)cc(C=O)c1C	7	90*	2	i	23
Nc1ccc(-c2nc3ccc(N)cc3s2)cc1	54*	45	-6	?	21
CCCCN(CC)CCNC(=O)c1cc2c(-c3ccc(Cl)cc3)nn(C)c2s1	-1	/	1	+	/
CC(C)COc1cccc(-c2cc(C(=O)N/N=C/c3ccncc3)c3ccccc3n2)c1	/	/	/	i	/
CCCCCCc1cc2cc(C(=O)Nc3cccc(OC)c3)c(=O)oc2cc1O	-2	63*	156*	i	143*
CCn1c(=O)c(-c2cc(=O)[nH][nH]2)c(O)c2ccccc21	-5	-7	0	i	0
O=C(Nc1cc2c3c(c1)CC(=O)N3CCC2)c1ccco1	3	/	-5	i	/
CCc1cc2c(CN3CCN(CCO)CC3)cc(=O)oc2cc1O	-1	62*	113*	i	70*
CCCS(=O)(=O)c1ccc(COC(=O)Cc2ccc([N+](=O)[O-])cc2)cc1	-4	/	4	i	/
COCc1cc(C)nc(Sc2nc3c(c(=O)n(C)c(=O)n3C)n2C)c1C#N	-1	/	-1	i	/
O=C(CCNC(=O)N1CC(=O)Nc2ccccc21)NCCc1cccc(F)c1	-26	/	2	+	/
COc1ccc(CCNC(=O)CO/N=C/c2cc3c(cc2Br)OCO3)cc1OC	-3	1	1	i	3
CN(C)S(=O)(=O)c1cccc(NC(=S)N/N=C/c2cc(Br)ccc2O)c1	2	81*	5	i	3
CCc1ccc(S(=O)(=O)c2ccc(-n3nc(C)cc3N)cc2)cc1	1	0	-2	i	-1
FC(F)(F)c1ccc(C2NCCc3sccc32)cc1 (stereo not given)	0	-4	-4	i	0
NS(=O)(=O)c1ccc(NC(=S)NC2CCCCCC2)cc1	-1	-1	4	i	-5
CCN1CCc2c(sc(NC(=O)c3ccc(C(=O)c4ccccc4)cc3)c2C(N)=O)C1	-8	/	9	i	/
COc1cc2c(cc1/C=C/C(=O)O)OC(C)C2 (stereo not given)	2	4	6	?	3
Cc1cccc(-c2cc3nc(-c4ccccc4)cc(N4CCC5(CC4)OCCO5)n3n2)c1	0	9	5	+	-1
N#C/C(=C\c1ccncc1)c1nc2c(s1)CCCC2	5	87*	?	i	22
Cc1ccnc(NS(=O)(=O)c2ccc3ccccc3c2)n1	14	/	2	i	/
CC(=O)n1c2c(c3ccccc31)OC(N)=C(C#N)C2c1ccc(C(C)C)cc1 (stereo not given)	-2	-7	31*	i	-7
COc1ccc(/C=C2\Oc3cc(OC(=O)N4CCOCC4)ccc3C2=O)cc1	-2	-1	22*	i	-18
SMILES	Platelet DG rel	Runt-SMMHC FRET	RanGTP-Imp inh	Rce1 inhib	Runt-CBFb FRET
CCn1c(COc2cccc(C)c2)nnc1SCC(=O)NC1CCCC1	1	/	3	+	/
CCn1c(=O)c(CCC(=O)N2CCN(c3ccccn3)CC2)c(C)c2c(C)nn(-c3cccc(C)c3)c21	2	/	-2	i	/
CN1CCc2c(sc3c2C(=O)NC(/C=C\c2ccccc2)N3)C1 (stereo not given)	7	70*	121*	i	118*
CC(=O)Oc1ccc2c(c1)O/C(=C\c1ccncc1)C2=O	0	-134	-203	i	-338
CCC(C)/C=C/C1=CC2=C(Cl)C(=O)C3(C)OC(=O)C(C(=O)C(C)C(C)O)C3C2=CO1 (stereo not given)	-3	85*	88*	i	12
COc1cc(C(C)=O)ccc1OCCCOc1cccc2cccnc12	2	/	-2	i	/
COc1ccc(-c2cc(Cl)cc3c(=O)c4ccccc4n(C)c23)cc1F	2	/	112*	i	/
Cc1cccc(C)c1NC(=O)C1=C(O)c2sccc2N(C)S1(=O)=O	-2	59*	46*	i	32
CN(C)S(=O)(=O)c1cccc(NC(=S)NCCCn2ccnc2)c1	-1	0	-1	i	2
CCCn1c(=N)c(S(=O)(=O)c2ccc(F)cc2)cc2c(=O)n3ccccc3nc21	1	/	176*	i	/
COc1cc(OC)c2cc(C(=O)N/N=C/c3ccccc3O)[nH]c2c1	-10	/	3	i	/
Fc1ccc(CNc2nc(-c3ccco3)cc(C(F)(F)F)n2)cc1	-2	-17	58*	i	6
CC(=O)N1CCc2c(sc(NC(=O)CN3C(=O)CCC3=O)c2C(N)=O)C1	-8	21	23*	i	6
CCCS(=O)(=O)N1CCN=C1SCc1cccnc1	-7	-1	-1	/	0
O=Cc1cn(-c2ccccc2)nc1-c1cc2cc(O)ccc2oc1=O	-11	57*	40*	i	94*
CCN(CC)CCCN1C(=O)C(O)=C(C(=O)c2ccc(C)o2)C1c1ccc(C)o1 (stereo not given)	-29	4	-1	i	2
O=C(NCCCNC(=O)C(F)(F)C(F)F)C(F)(F)C(F)F	-1	3	29*	i	-1
Fc1ccccc1Nc1nc2ccccc2o1	58*	/	-5	i	/
O=C(NC(=S)N1CCCCC1c1cccnc1)c1ccc(F)cc1 (stereo not given)	4	/	19*	i	/
CN1CCN(Cc2c(O)ccc3c(=O)c(Oc4ccccc4Cl)c(C(F)(F)F)oc23)CC1	2	-6	22*	i	-4
COc1ccc(/C=N/N=C(\N)c2nonc2N)cc1	68*	-2	?	i	2
Cc1cc(N/N=C/c2ccc(O)cc2O)c2ccccc2n1	-5	/	2	i	/
NC(=O)CSC1=Nc2ccccc2C2=NC(c3ccccc3)C(=O)N12 (stereo not given)	-5	1	2	+	5
COc1ccc(-c2cc(C(=O)NC3CC3)c3ccccc3n2)cc1	2	/	-3	i	/
COc1ccc(C2=NS(=O)(=O)N(C)C(C(=O)N3CCCCC3)=C2)cc1OC	1	/	3	i	/
Cc1cccc(-n2c(=O)c(C#N)cc3c(=O)n4ccccc4nc32)c1	2	59*	128*	i	20
COc1cc(N2N=C(c3ccccc3)CC2c2ccccc2)c(C=O)cc1C=O (stereo not given)	0	/	31*	i	/
OCCN(CCO)c1ccc2ccccc2c1	-4	17	1	+	2

Screens deposited in PubChem BioAssay by several laboratories.
